Measured values: ChEMBL document CHEMBL3817843, “Understanding Oxadiazolothiazinone Biological Properties: Negative Inotropic Activity versus Cytochrome P450-Mediated Metabolism” (J Med Chem, 2016)

What was measured:
[1] = test system: Left cardiac atrium; assay: Negative inotropic activity in potassium depolarized guinea pig left atrium assessed as reduction in developed tension at 50 uM after 30 mins; type: functional, Cavia porcellus; design: scale not given: the % may be the effect or the level left
[2] = test system: Aorta; assay: Vasorelaxant activity in potassium depolarized guinea pig aorta assessed as inhibition of calcium-induced contraction at 50 uM after 30 mins; type: functional, Cavia porcellus; design: scale not given: the % may be the effect or the level left
Outline: (§1)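 Guinea pig aortic strips depolarized with K+ (80 mM). Calcium-induced contraction measured; inhibition expressed as percent change from control, n = 3−5.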

[3] = test system: Left cardiac atrium; assay: Negative inotropic activity in potassium depolarized guinea pig left atrium assessed as reduction in developed tension after 30 mins; type: functional; settings: Cavia porcellus, 0.5 h
Outline: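 Guinea pig left atria electrically driven at 1 Hz. EC50 taken from log concentration−response curves by Litchfield and Wilcoxon probit analysis, n = 6−7. Not calculated when the maximum effect was below 50%.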

[4] = test system: Right cardiac atrium; assay: Negative chronotropic activity in potassium depolarized guinea pig right atrium assessed as reduction in atrial rate at 50 uM after 30 mins; type: functional, Cavia porcellus; design: scale not given: the % may be the effect or the level left
[5] = biological target: Cytochrome P450 2C9 (Homo sapiens, UniProt P11712); assay: Inhibition of CYP2C9 in human liver microsomes using tolbutamide as substrate after 20 mins by LC-MS analysis
[6] = biological target: Cytochrome P450 2C19 (Homo sapiens, UniProt P33261); assay: Inhibition of CYP2C19 in human liver microsomes using (S)-mephenytoin as substrate after 40 mins by LC-MS analysis
[7] = test system: Liver microsome; assay: Stability in human liver microsomes at 1 uM after 2 to 60 mins by LC-MS analysis in absence of NADPH
[8] = biological target: T1, Cytochrome P450 3A4 (Homo sapiens, UniProt P08684); assay: Inhibition of CYP3A4 in human liver microsomes using testosterone as substrate after 5 mins by LC-MS analysis
[9] = biological target: T2, Cytochrome P450 1A2 (Homo sapiens, UniProt P05177); assay: Inhibition of CYP1A2 in human liver microsomes using phenacetin as substrate after 30 mins by LC-MS analysis
T2 sequence (P05177 whole entry): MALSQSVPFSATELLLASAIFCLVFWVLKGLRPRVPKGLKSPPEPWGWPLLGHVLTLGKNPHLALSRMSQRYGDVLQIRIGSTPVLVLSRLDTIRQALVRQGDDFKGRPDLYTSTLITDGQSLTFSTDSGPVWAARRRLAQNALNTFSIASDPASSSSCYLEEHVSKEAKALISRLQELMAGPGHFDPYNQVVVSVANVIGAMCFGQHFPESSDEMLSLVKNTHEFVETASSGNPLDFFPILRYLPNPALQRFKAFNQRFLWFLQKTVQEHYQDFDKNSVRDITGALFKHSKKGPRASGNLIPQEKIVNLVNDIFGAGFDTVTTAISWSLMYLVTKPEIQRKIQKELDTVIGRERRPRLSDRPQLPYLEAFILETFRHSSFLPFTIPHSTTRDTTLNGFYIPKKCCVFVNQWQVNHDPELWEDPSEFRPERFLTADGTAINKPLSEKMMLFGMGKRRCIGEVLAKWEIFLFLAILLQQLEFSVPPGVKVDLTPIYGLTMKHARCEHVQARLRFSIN

[10] = biological target: T1, Cytochrome P450 3A4; assay: Inhibition of CYP3A4 in human liver microsomes using midazolam as substrate after 4 mins by LC-MS analysis
[11] = biological target: Cytochrome P450 2D6 (Homo sapiens, UniProt P10635); assay: Inhibition of CYP2D6 in human liver microsomes using dextromethorphan as substrate after 10 mins by LC-MS analysis
[12] = Half life in human liver microsomes assessed as CYP-mediated compound degradation at 1 uM by LC-MS analysis
[13] = in vitro; settings: human, liver microsomes
[14] = test system: Aorta; assay: Vasorelaxant activity in potassium depolarized guinea pig aorta assessed as inhibition of calcium-induced contraction at 10^-4 M after 30 mins; type: functional, Cavia porcellus; design: scale not given: the % may be the effect or the level left; outline: as §1
[15] = Relaxant activity in potassium depolarized guinea pig ileum longitudinal smooth muscle assessed as inhibition of calcium-induced contraction after 30 mins; type: functional, tissue-based; settings: Cavia porcellus, 0.5 h
[16] = test system: Left cardiac atrium; assay: Negative inotropic activity in potassium depolarized guinea pig left atrium assessed as reduction in developed tension at 10^-5 M after 30 mins; type: functional, Cavia porcellus; design: scale not given: the % may be the effect or the level left
[17] = test system: Right cardiac atrium; assay: Negative chronotropic activity in potassium depolarized guinea pig right atrium assessed as reduction in atrial rate at 10^-6 M after 30 mins; type: functional, Cavia porcellus; design: scale not given: the % may be the effect or the level left
[18] = Relaxant activity in potassium depolarized guinea pig ileum longitudinal smooth muscle assessed as inhibition of calcium-induced contraction at 50 uM after 30 mins; type: functional, Cavia porcellus; design: scale not given: the % may be the effect or the level left
[19] = test system: Right cardiac atrium; assay: Negative chronotropic activity in potassium depolarized guinea pig right atrium assessed as reduction in atrial rate at 10^-4 M after 30 mins; type: functional, Cavia porcellus; design: scale not given: the % may be the effect or the level left
[20] = Relaxant activity in potassium depolarized guinea pig ileum longitudinal smooth muscle assessed as inhibition of calcium-induced contraction at 10^-4 M after 30 mins; type: functional, Cavia porcellus; design: scale not given: the % may be the effect or the level left
[21] = test system: Left cardiac atrium; assay: Negative inotropic activity in potassium depolarized guinea pig left atrium assessed as reduction in developed tension at 10^-4 M after 30 mins; type: functional, Cavia porcellus; design: scale not given: the % may be the effect or the level left
[22] = test system: Left cardiac atrium; assay: Negative inotropic activity in potassium depolarized guinea pig left atrium assessed as reduction in developed tension at 5 uM after 30 mins; type: functional, Cavia porcellus; design: scale not given: the % may be the effect or the level left

Cytochrome P450 2C9, sequence (P11712 whole entry): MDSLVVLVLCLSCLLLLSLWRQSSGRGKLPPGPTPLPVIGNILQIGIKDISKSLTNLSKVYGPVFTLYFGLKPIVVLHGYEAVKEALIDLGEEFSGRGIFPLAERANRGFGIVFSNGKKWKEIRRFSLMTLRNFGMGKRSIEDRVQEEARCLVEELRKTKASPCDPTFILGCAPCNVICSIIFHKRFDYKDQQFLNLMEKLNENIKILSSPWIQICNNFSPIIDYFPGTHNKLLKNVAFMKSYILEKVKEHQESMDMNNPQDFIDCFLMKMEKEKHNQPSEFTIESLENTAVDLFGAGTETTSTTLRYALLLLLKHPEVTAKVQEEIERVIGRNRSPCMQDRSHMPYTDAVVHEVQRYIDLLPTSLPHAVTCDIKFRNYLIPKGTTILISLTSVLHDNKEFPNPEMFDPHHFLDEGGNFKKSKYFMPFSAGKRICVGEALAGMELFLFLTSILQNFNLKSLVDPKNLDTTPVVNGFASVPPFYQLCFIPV
Cytochrome P450 2C19, sequence (P33261 whole entry): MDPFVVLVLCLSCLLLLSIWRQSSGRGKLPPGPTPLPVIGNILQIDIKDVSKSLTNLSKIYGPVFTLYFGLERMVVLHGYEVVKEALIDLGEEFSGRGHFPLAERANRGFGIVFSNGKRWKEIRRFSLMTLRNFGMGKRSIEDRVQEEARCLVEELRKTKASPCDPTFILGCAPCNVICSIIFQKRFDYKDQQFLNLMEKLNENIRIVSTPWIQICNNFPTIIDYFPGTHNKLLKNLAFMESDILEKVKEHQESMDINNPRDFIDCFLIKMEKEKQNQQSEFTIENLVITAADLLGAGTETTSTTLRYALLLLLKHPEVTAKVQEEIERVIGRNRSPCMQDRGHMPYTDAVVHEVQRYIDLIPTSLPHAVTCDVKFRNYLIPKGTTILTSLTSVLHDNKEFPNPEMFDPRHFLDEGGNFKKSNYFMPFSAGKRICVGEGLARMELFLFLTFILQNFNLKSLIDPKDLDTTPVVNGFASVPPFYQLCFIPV
Cytochrome P450 2D6, sequence (P10635 whole entry): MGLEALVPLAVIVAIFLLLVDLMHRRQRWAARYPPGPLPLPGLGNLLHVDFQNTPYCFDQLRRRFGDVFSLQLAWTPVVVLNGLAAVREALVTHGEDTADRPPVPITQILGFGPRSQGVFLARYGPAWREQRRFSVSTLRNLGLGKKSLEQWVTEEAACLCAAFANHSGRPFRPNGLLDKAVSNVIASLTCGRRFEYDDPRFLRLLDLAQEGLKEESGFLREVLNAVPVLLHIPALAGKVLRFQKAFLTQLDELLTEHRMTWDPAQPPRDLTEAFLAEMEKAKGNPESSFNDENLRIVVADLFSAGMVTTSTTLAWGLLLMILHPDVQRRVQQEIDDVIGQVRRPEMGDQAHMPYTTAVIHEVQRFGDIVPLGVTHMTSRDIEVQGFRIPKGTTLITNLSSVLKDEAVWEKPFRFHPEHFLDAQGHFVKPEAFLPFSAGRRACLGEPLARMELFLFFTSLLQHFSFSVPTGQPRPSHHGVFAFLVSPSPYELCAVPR
T1 sequence (P08684 whole entry): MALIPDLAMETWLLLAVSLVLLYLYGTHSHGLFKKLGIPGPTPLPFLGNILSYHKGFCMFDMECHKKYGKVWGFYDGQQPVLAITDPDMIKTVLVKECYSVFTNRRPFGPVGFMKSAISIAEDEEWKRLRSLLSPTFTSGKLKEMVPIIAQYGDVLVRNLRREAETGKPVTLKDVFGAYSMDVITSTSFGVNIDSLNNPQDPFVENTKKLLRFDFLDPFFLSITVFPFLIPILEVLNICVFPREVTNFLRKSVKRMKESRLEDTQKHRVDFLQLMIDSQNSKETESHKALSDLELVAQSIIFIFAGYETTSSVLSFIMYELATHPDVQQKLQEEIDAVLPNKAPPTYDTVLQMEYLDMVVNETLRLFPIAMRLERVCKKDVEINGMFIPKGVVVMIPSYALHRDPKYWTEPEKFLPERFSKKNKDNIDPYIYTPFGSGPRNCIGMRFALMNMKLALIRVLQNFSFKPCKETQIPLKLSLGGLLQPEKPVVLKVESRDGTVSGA

Structure (SMILES) | Activity [1] [%] | EC50 [3] [µM] | Activity [4] [%] | IC50 [5] [µM] | IC50 [6] [µM] | Stability [7] | IC50 [8] [µM] | IC50 [9] [µM] | IC50 [11] [µM] | Activity [14] [%] | IC50 [15] [µM] | Activity [19] [%] | other results
COc1cccc(C2(O)SC=C(C)n3c2noc3=O)c1 (centres undefined) | 86 | 0.49 | 16 |  |  |  |  |  |  |  |  |  | Activity [2]: 10%
O=c1onc2n1-c1ccccc1SC2(OCC(F)(F)F)c1ccc(Br)cc1 (centres undefined) |  |  |  | > 20 | 10.8 | Stable | > 20 | > 20 | > 20 |  |  |  | IC50 [10]: > 20 µM
CC1=CSC(OCC(F)(F)F)(c2ccc(Br)cc2)c2noc(=O)n21 (centres undefined) |  |  |  | 6.6 | 1 | Stable | > 20 | 5 | 7.1 |  |  |  | half-life at 1 µM [12]: > 250 min; IC50 [10]: > 20 µM; microsomal CLint at 1 µM [13]: < 7 µL/min/mg
O=c1onc2n1-c1ccccc1SC2(O)c1ccccc1 (centres undefined) | 97 | 1.29 | 10 |  |  |  |  |  |  | 21 |  |  | 
CCOC1(c2ccccc2)SC=C(C)n2c1noc2=O (centres undefined) |  | 0.22 |  | > 20 | 4.8 | Stable | 19.1 | > 20 | 16.9 | 32 | 11.6 |  | half-life at 1 µM [12]: 20 min; Activity [16]: 86%; Activity [17]: 11%; Activity [18]: 89%; IC50 [10]: > 20 µM; microsomal CLint at 1 µM [13]: 86 µL/min/mg
COc1ccc(C2(OC(C)C)SC=C(C)n3c2noc3=O)cc1 (centres undefined) |  | 0.43 | 14 |  |  |  |  |  |  | 11 |  |  | Activity [16]: 69%
COc1cccc(C2(OCC(F)(F)F)SC=C(C)n3c2noc3=O)c1 (centres undefined) |  | 0.32 |  |  |  |  |  |  |  | 40 | 12.4 | 9 | Activity [20]: 95%; Activity [16]: 72%
O=c1onc2n1C=CSC2(O)c1ccccc1 (centres undefined) | 74 |  | 14 |  |  |  |  |  |  |  |  |  | Activity [2]: 11%
COc1ccc(C2(OCC3CCCCC3)SC=C(C)n3c2noc3=O)cc1 (centres undefined) |  | 0.66 |  |  |  |  |  |  |  | 21 |  | 3 | Activity [21]: 80%
CC1=CSC(OC(C)C)(c2ccccc2)c2noc(=O)n21 (centres undefined) |  | 1.19 |  |  |  |  |  |  |  | 39 | 4.82 |  | Activity [21]: 82%; Activity [17]: 25%; Activity [18]: 97%
O=c1onc2n1-c1ccccc1SC2(OCC1CCCCC1)c1ccccc1 (centres undefined) | 86 | 0.28 |  |  |  |  |  |  |  | 3 |  | 6 | 
COc1ccc(C2(OCC(F)(F)F)Sc3ccccc3-n3c2noc3=O)cc1 (centres undefined) |  | 0.095 |  | > 20 | 17 | Stable | > 20 | > 20 | > 20 | 6 | 10.3 | 19 | half-life at 1 µM [12]: 23 min; Activity [20]: 66%; Activity [21]: 82%; IC50 [10]: > 20 µM; microsomal CLint at 1 µM [13]: 76 µL/min/mg
O=c1onc2n1-c1ccccc1SC2(OCC(F)(F)F)c1ccccc1 (centres undefined) | 75 | 0.39 |  |  |  |  |  |  |  | 6 | 14.5 | 13 | Activity [20]: 75%
COc1ccc(C2(O)SC=C(C)n3c2noc3=O)cc1 (centres undefined) | 76 | 0.52 | 12 |  |  |  |  |  |  |  |  |  | Activity [2]: 18%
CC1=CSC(OCC(F)(F)F)(c2ccccc2)c2noc(=O)n21 (centres undefined) |  | 0.14 |  | 18.4 | 2.4 | Stable | > 20 | > 20 | 16.5 | 28 | 9.82 | 6 | Activity [22]: 79%; Activity [20]: 95%; IC50 [10]: > 20 µM
COc1cccc(C2(OCC3CCCCC3)SC=C(C)n3c2noc3=O)c1 (centres undefined) | 83 | 0.65 | 4 |  |  |  |  |  |  | 20 |  |  | 
COc1cccc(C2(OC(C)C)SC=C(C)n3c2noc3=O)c1 (centres undefined) | 84 | 0.064 | 2 |  |  |  |  |  |  | 36 | 3.53 |  | Activity [18]: 98%
COc1ccccc1C1(OCC2CCCCC2)SC=C(C)n2c1noc2=O (centres undefined) | 89 | 0.48 | 22 |  |  |  |  |  |  | 17 |  |  | 
CC(C)OC1(c2ccccc2)Sc2ccccc2-n2c1noc2=O (centres undefined) | 69 | 0.41 |  |  |  |  |  |  |  | 7 |  | 13 | 
CCOC1(c2ccc(OC)cc2)Sc2ccccc2-n2c1noc2=O (centres undefined) |  | 0.23 |  | 11.8 | 3.6 | Stable | > 20 | > 20 | > 20 | 11 |  | 19 | half-life at 1 µM [12]: 13 min; Activity [16]: 73%; IC50 [10]: > 20 µM; microsomal CLint at 1 µM [13]: 135 µL/min/mg
CC1=CSC(OCC2CCCCC2)(c2ccccc2)c2noc(=O)n21 (centres undefined) |  | 0.87 |  |  |  |  |  |  |  | 14 |  | 2 | Activity [21]: 56%
CCOC1(c2ccccc2)Sc2ccccc2-n2c1noc2=O (centres undefined) |  | 0.21 | 7 | 19 | 6.1 | Stable | > 20 | > 20 | > 20 | 14 |  |  | Activity [16]: 88%
